The subject of assay [1] is Nakaseomyces glabratus. As to the kind of experiment: Antifungal activity against Candida glabrata ATCC 15126 after 24 hrs by NCCLS M27-A2 method. Conditions: ATCC 15126, 24 h. Format: functional. In a few lines:
(§1)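 Broth dilution in yeast nitrogen broth. Lactam from a 1 mg/mL DMSO stock was serially diluted down to 0.125 ug/mL. Each tube got 1 uL of a 10^6 CFU/mL inoculum in sterile NaCl. Incubation was 24 or 48 h at 26°C or 37°C depending on strain. Growth was read by optical density. MIC was the lowest concentration inhibiting all growth, averaged over triplicates.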

Assay [2] relates to Candida albicans. The assay can be described thus: Antifungal activity against Candida albicans ATCC 2091 after 48 hrs by NCCLS M27-A2 method. The settings on record: ATCC 2091, 48 h. Format: functional. In a few lines:
as §1

Assay [3] concerns Nakaseomyces glabratus. The assay can be described thus: Antifungal activity against Candida glabrata ATCC 15126 assessed as growth inhibition zone at 50 ug after 24 hrs by Kirby-Bauer agar diffusion assay. The class given is functional. The settings on record: ATCC 15126, 24 h, read-out: IZ. In a few lines:
(§2)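 Disk diffusion on yeast nitrogen base agar, swabbed with a McFarland 0.5 suspension in saline. 6 mm cellulose disks carried 10 µL of a 5 mg/mL CH2Cl2 stock (50 ug per disk), air-dried, three disks per plate. Plates were sealed and incubated 24 h at 37°C. Cleared inhibition zones were measured and averaged over triplicates.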

Assay [4] deals with Candida tropicalis. As to the kind of experiment: Antifungal activity against Candida tropicalis clinical isolate after 48 hrs by NCCLS M27-A2 method. The class given is functional. In a few lines:
as §1

Assay [5] relates to Kluyveromyces marxianus. The assay can be described thus: Antifungal activity against Candida kefyr ATCC 20409 after 24 hrs by NCCLS M27-A2 method. Format: functional. The settings on record: ATCC 20409, 24 h. The method in brief: as §1
For assay [6], the system named is Cyberlindnera jadinii. The assay can be described thus: Antifungal activity against Candida utilis ATCC 29950 assessed as growth inhibition zone at 50 ug after 24 by Kirby-Bauer agar diffusion assay. The class given is functional. Conditions: Williopsis jadinii, read-out: IZ. The method in brief: as §2
For assay [7], the system named is Clavispora lusitaniae. As to the kind of experiment: Antifungal activity against Candida lusitaniae ATCC 34449 assessed as growth inhibition zone at 50 ug after 24 by Kirby-Bauer agar diffusion assay. The class given is functional. Conditions: read-out: IZ. The method in brief:
as §2

Assay [8] concerns Kluyveromyces marxianus. The assay can be described thus: Antifungal activity against Candida kefyr ATCC 20409 assessed as growth inhibition zone at 50 ug after 24 hrs by Kirby-Bauer agar diffusion assay. The class given is functional. Conditions: ATCC 20409, 24 h, read-out: IZ. The method in brief:
as §2

Assay [9] relates to Saccharomyces cerevisiae. As to the kind of experiment: Antifungal activity against Saccharomyces cerevisiae in YM agar by agar dilution method. The class given is functional. In a few lines: (§3)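 Agar dilution MIC, run per NCCLS guidance. Medium was potato dextrose agar for A. niger and YM agar for S. cerevisiae.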
In assay [10] the test system is Clavispora lusitaniae. As to the kind of experiment: Antifungal activity against Candida lusitaniae ATCC 34449 after 48 hrs by NCCLS M27-A2 method. Format: functional. Conditions: ATCC 34449, 48 h. In a few lines:
as §1

Assay [11] concerns Pichia kudriavzevii. As to the kind of experiment: Antifungal activity against Candida krusei ATCC 14243 assessed as growth inhibition zone at 50 ug after 24hrs by Kirby-Bauer agar diffusion assay. The class given is functional. The settings on record: ATCC 14243, 24 h, read-out: IZ. The method in brief: as §2
Assay [12] relates to Cyberlindnera jadinii. The assay can be described thus: Antifungal activity against Candida utilis ATCC 29950 after 24 hrs by NCCLS M27-A2 method. Format: functional. Conditions: Williopsis jadinii, ATCC 29950, 24 h. The method in brief: as §1
In assay [13] the test system is Candida parapsilosis. As to the kind of experiment: Antifungal activity against Candida parapsilosis ATCC 22019 assessed as growth inhibition zone at 50 ug after 24 hrs by Kirby-Bauer agar diffusion assay. The class given is functional. The settings on record: Lodderomyces parapsilosis, ATCC 22019, 24 h; read-out: IZ. In a few lines: as §2
Assay [14] concerns Candida parapsilosis. As to the kind of experiment: Antifungal activity against Candida parapsilosis ATCC 22019 after 24 hrs by NCCLS M27-A2 method. The settings on record: Lodderomyces parapsilosis, ATCC 22019, 24 h. The class given is functional. The method in brief:
as §1

Assay [15] has as its system Aspergillus niger. The assay can be described thus: Antifungal activity against Aspergillus niger in potato dextrose agar by agar dilution method. Format: functional. The method in brief:
as §3

Assay [16] concerns Candida tropicalis. The assay can be described thus: Antifungal activity against Candida tropicalis clinical isolate after 24 hrs by NCCLS M27-A2 method. The class given is functional. The method in brief:
as §1

Assay [17] deals with Cyberlindnera jadinii. As to the kind of experiment: Antifungal activity against Candida utilis ATCC 29950 after 48 hrs by NCCLS M27-A2 method. Format: functional. Conditions: Williopsis jadinii, ATCC 29950, 48 h. The method in brief:
as §1

Assay [18] concerns Candida tropicalis. The assay can be described thus: Antifungal activity against Candida tropicalis clinical isolate assessed as growth inhibition zone at 50 ug after 24 hrs by Kirby-Bauer agar diffusion assay. Format: functional. Conditions: read-out: IZ. The method in brief:
as §2

Assay [19] has as its system Nakaseomyces glabratus. As to the kind of experiment: Antifungal activity against Candida glabrata ATCC 15126 after 48 hrs by NCCLS M27-A2 method. Format: functional. The settings on record: ATCC 15126, 48 h. The method in brief:
as §1

For assay [20], the system named is Kluyveromyces marxianus. The assay can be described thus: Antifungal activity against Candida kefyr ATCC 20409 after 48 hrs by NCCLS M27-A2 method. Format: functional. The settings on record: ATCC 20409, 48 h. The method in brief: as §1
Assay [21] has as its system Candida albicans. As to the kind of experiment: Antifungal activity against Candida albicans ATCC 2091 after 24 hrs by NCCLS M27-A2 method. Format: functional. Conditions: ATCC 2091, 24 h. In a few lines:
as §1

For assay [22], the system named is Candida parapsilosis. As to the kind of experiment: Antifungal activity against Candida parapsilosis ATCC 22019 after 48 hrs by NCCLS M27-A2 method. Format: functional. Conditions: Lodderomyces parapsilosis, ATCC 22019, 48 h. The method in brief: as §1
Assay [23] deals with Candida albicans. The assay can be described thus: Antifungal activity against Candida albicans ATCC 2091 assessed as growth inhibition zone at 50 ug after 24 hrs by Kirby-Bauer agar diffusion assay. Conditions: ATCC 2091, 24 h, read-out: IZ. Format: functional. The method in brief: as §2
In assay [24] the test system is Clavispora lusitaniae. The assay can be described thus: Antifungal activity against Candida lusitaniae ATCC 34449 after 24 hrs by NCCLS M27-A2 method. Format: functional. The settings on record: ATCC 34449, 24 h. The method in brief:
as §1

Assay [25] concerns Candida albicans. As to the kind of experiment: Antifungal activity against Candida albicans ATCC 2091 assessed as degradation of intracellular membrane at <5 ug/ml after 4 hrs by transmission electron microscopy. The class given is functional, organism-based.
Assay [26] concerns Candida albicans. As to the kind of experiment: Antifungal activity against Candida albicans ATCC 2091 by […]. The class given is functional. The method in brief:
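Tube broth dilution in yeast nitrogen broth. Lactam was added from a 1 mg/mL DMSO stock and serially diluted down to 0.125 ug/mL in broth. Each tube was inoculated with 1 uL of a 10^6 CFU/mL fungal suspension in sterile NaCl and incubated 24 or 48 h at 26°C or 37°C, depending on strain. Growth was read by optical density. MIC is the lowest concentration inhibiting all growth, averaged over triplicates.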

This is an account of results in ChEMBL document CHEMBL1156595, “Studies on the antifungal properties of N-thiolated beta-lactams” (2008).

Converted amounts (≈) assume the structure as drawn. The source made the active and inactive calls. No cut-off for these calls is given here.

Consider `CO[C@H]1C(=O)N(SC)[C@H]1c1ccccc1Cl`, for which the MIC in assay [1] is 10 µg/mL (≈ 38.8 µM); in [2], below 5 µg/mL; in assay [4] it was 30 µg/mL (≈ 116 µM); in assay [5] it was 10 µg/mL (≈ 38.8 µM); in assay [9] it was 32 µg/mL (≈ 124 µM); in assay [10] it was 15 µg/mL (≈ 58.2 µM). The MIC in assay [12] was 10 µg/mL (≈ 38.8 µM); in assay [14], below 5 µg/mL; in assay [15], 16 µg/mL (≈ 62.1 µM); in assay [16], 10 µg/mL (≈ 38.8 µM); in [17], 15 µg/mL (≈ 58.2 µM); in assay [19] it was 10 µg/mL (≈ 38.8 µM). Further, the MIC was 35 µg/mL (≈ 136 µM) in assay [20], below 5 µg/mL in [21], below 5 µg/mL in assay [22] and 10 µg/mL (≈ 38.8 µM) in assay [24]. The zone of inhibition at 50 µg/disc was 25 mm in assay [3]; 22 mm in assay [6]; 20 mm in assay [7]; 17 mm in [8]; 0 mm in [11]; 33 mm in [13]. Moreover, the zone of inhibition at 50 µg/disc turned out to be 21 mm in [18] and 23 mm in assay [23]. The outcome in [25] was Active.

As for `Clc1ccccc1C(c1ccccc1)(c1ccccc1)n1ccnc1` [CLOTRIMAZOLE], the MIC in [26] is 2 µg/mL (≈ 5.8 µM).
